ChEMBL document CHEMBL3297658, “Potent fluorinated agelastatin analogues for chronic lymphocytic leukemia: design, synthesis, and pharmacokinetic studies” (J Med Chem, 2014)
≈ marks a conversion by molar mass, not a printed value.

System: Serum
Assay: Protein binding in human AB serum at 50 uM after 1 to 24 hrs by LC-MS method
Type: ADME
Details: not given; call rule not given here
How it was run: (§1)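 Compound added to pooled female BALB/c mouse plasma or serum, or to human AB serum, at 50 μM final (1% DMSO) and incubated at 37 °C with gentle agitation. Aliquots taken at 0, 0.5, 1, 2, 8, 18 and 24 h, proteins precipitated with CH3CN, spun at 3000g for 10 min, supernatant analysed by LCMS. Run in triplicate.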

SMILES | PB
CN1C(=O)N[C@H]2[C@@H]3NC(=O)c4ccc(C(F)(F)F)n4[C@@H]3C[C@]21O | Not Active

System: not listed separately
Assay: Antitumor activity against CLL6 cells isolated from CLL patient assessed as cell viability after 48 hrs by FACS analysis
Type: functional, cell-based
Details: Homo sapiens, CLL6, 48 h
How it was run: (§2)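 Primary CLL patient cells or JVM-2 line cultured 48 h (37 °C, 5% CO2) in RPMI + 10% FBS with graded compound. Stained 30 min at 37 °C with 40 nM DiOC6 and 10 μg/mL PI, then flow cytometry (525 nm DiOC6, 600 nm PI). Viability = % DiOC6+/PI− relative to untreated or vehicle control. EC50 and SE fitted from dose–response curves.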

SMILES | EC50
CN1C(=O)N[C@H]2[C@@H]3NC(=O)c4ccc(Cl)n4[C@@H]3C[C@]21O | 2200 nM
CN1C(=O)N[C@H]2[C@@H]3NC(=O)c4ccc(C(F)(F)F)n4[C@@H]3C[C@]21O | 650 nM

System: Serum
Assay: Protein binding in BALB/c mouse serum at 50 uM after 1 to 24 hrs by LC-MS method
Type: ADME
Details: not given
How it was run: as §1

SMILES | PB
CN1C(=O)N[C@H]2[C@@H]3NC(=O)c4ccc(C(F)(F)F)n4[C@@H]3C[C@]21O | Not Active

System: not listed separately
Assay: Half life in BALB/c mouse plasma at 2.5 mg/kg, ip administered as single dose by LC/MS analysis
Type: ADME, organism-based
Design: dose 2.5 mg/kg, route intraperitoneal
Details: BALB/c, plasma
How it was run: (§3)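 Female BALB/c mice dosed at 6 weeks of age with a single intraperitoneal dose of 2.5 or 5.0 mg/kg, n = 4. Tail-vein blood taken at set times and stored at -80 °C. Samples precipitated with CH3CN, spun at 3000g for 10 min, concentrated, reconstituted in 1:1 CH3CN/H2O and quantified by LCMS. PK parameters derived from the concentration–time curves.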

SMILES | half-life
CN1C(=O)N[C@H]2[C@@H]3NC(=O)c4ccc(C(F)(F)F)n4[C@@H]3C[C@]21O | 72 min

System: not listed separately
Assay: Cmax in BALB/c mouse plasma at 5 mg/kg, ip administered as single dose by LC/MS analysis
Type: ADME, organism-based
Design: dose 5 mg/kg, route intraperitoneal
Details: not given
How it was run: as §3

SMILES | Cmax
CN1C(=O)N[C@H]2[C@@H]3NC(=O)c4ccc(C(F)(F)F)n4[C@@H]3C[C@]21O | 3.25 µM

System: not listed separately
Assay: Solubility of compound in water at 25 degC
Type: physicochemical
Details: buffer

SMILES | solubility
CN1C(=O)N[C@H]2[C@@H]3NC(=O)c4ccc(C(F)(F)F)n4[C@@H]3C[C@]21O | 300 µg/mL (≈ 908 µM)

System: not listed separately
Assay: Cmax in BALB/c mouse plasma at 2.5 mg/kg, ip administered as single dose by LC/MS analysis
Type: ADME, organism-based
Design: dose 2.5 mg/kg, route intraperitoneal
Details: not given
How it was run: as §3

SMILES | Cmax
CN1C(=O)N[C@H]2[C@@H]3NC(=O)c4ccc(C(F)(F)F)n4[C@@H]3C[C@]21O | 4.18 µM

System: not listed separately
Assay: Antitumor activity against CLL3 cells isolated from CLL patient assessed as cell viability after 48 hrs by FACS analysis
Type: functional, cell-based
Details: Homo sapiens
How it was run: as §2

SMILES | EC50
CN1C(=O)N[C@H]2[C@@H]3NC(=O)c4ccc(Cl)n4[C@@H]3C[C@]21O | 3800 nM
CN1C(=O)N[C@H]2[C@@H]3NC(=O)c4ccc(C(F)(F)F)n4[C@@H]3C[C@]21O | 3040 nM

System: Liver
Assay: Metabolic stability in mouse liver microsomes at 100 uM measured after 1 hr by LC/MS analysis in presence of 1 mM NADPH
Type: ADME
Details: not given
How it was run: (§4)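 Microsomes (final protein 5 mg/mL, mouse or human) in 0.1 M sodium phosphate pH 7.4 with compound at 100 μM final (DMSO <1%). Preincubated 5 min at 37 °C, started with NADPH (1 mM final), run 60 min at 37 °C with agitation. Stopped with MeOH and centrifuged; supernatant analysed by LCMS. Controls: zero time, no NADPH, heat-inactivated microsomes, and 7-ethoxycoumarin as CYP substrate.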

SMILES | Stability
CN1C(=O)N[C@H]2[C@@H]3NC(=O)c4ccc(C(F)(F)F)n4[C@@H]3C[C@]21O | Stable

System: not listed separately
Assay: Half life in BALB/c mouse plasma at 5 mg/kg, ip administered as single dose by LC/MS analysis
Type: ADME, organism-based
Design: dose 5 mg/kg, route intraperitoneal
Details: not given
How it was run: as §3

SMILES | half-life
CN1C(=O)N[C@H]2[C@@H]3NC(=O)c4ccc(C(F)(F)F)n4[C@@H]3C[C@]21O | 45 min

System: not listed separately
Assay: Drug recovery in BALB/c mouse serum at 50 uM after 24 hrs by LC-MS method
Type: ADME, cell-free
Details: read-out: Drug recovery
How it was run: as §1

SMILES | remaining at 24 h, 50 µM
CN1C(=O)N[C@H]2[C@@H]3NC(=O)c4ccc(C(F)(F)F)n4[C@@H]3C[C@]21O | 65%

System: not listed separately
Assay: AUC in BALB/c mouse plasma at 2.5 mg/kg, ip administered as single dose by LC/MS analysis
Type: ADME, organism-based
Design: dose 2.5 mg/kg, route intraperitoneal
Details: not given
How it was run: as §3

SMILES | AUC
CN1C(=O)N[C@H]2[C@@H]3NC(=O)c4ccc(C(F)(F)F)n4[C@@H]3C[C@]21O | 12.9 µM·h

System: not listed separately
Assay: Lipophilicity, log P of compound at 25 degC
Type: physicochemical
Details: octanol/water

SMILES | logP
CN1C(=O)N[C@H]2[C@@H]3NC(=O)c4ccc(C(F)(F)F)n4[C@@H]3C[C@]21O | 0.78

System: not listed separately
Assay: Tmax in BALB/c mouse plasma at 2.5 mg/kg, ip administered as single dose by LC/MS analysis
Type: ADME, organism-based
Design: dose 2.5 mg/kg, route intraperitoneal
Details: not given
How it was run: as §3

SMILES | Tmax
CN1C(=O)N[C@H]2[C@@H]3NC(=O)c4ccc(C(F)(F)F)n4[C@@H]3C[C@]21O | 15 min

System: not listed separately
Assay: Drug recovery in human AB serum at 50 uM after 24 hrs by LC-MS method
Type: ADME, cell-free
Details: read-out: Drug recovery
How it was run: as §1

SMILES | remaining at 24 h, 50 µM
CN1C(=O)N[C@H]2[C@@H]3NC(=O)c4ccc(C(F)(F)F)n4[C@@H]3C[C@]21O | 65%

System: not listed separately
Assay: Antitumor activity against CLL1 cells isolated from CLL patient assessed as cell viability after 48 hrs by FACS analysis
Type: functional, cell-based
Details: Homo sapiens
How it was run: as §2

SMILES | EC50
CN1C(=O)N[C@H]2[C@@H]3NC(=O)c4ccc(Cl)n4[C@@H]3C[C@]21O | 950 nM
CN1C(=O)N[C@H]2[C@@H]3NC(=O)c4ccc(C(F)(F)F)n4[C@@H]3C[C@]21O | 430 nM

System: not listed separately
Assay: AUC in BALB/c mouse plasma at 5 mg/kg, ip administered as single dose by LC/MS analysis
Type: ADME, organism-based
Design: dose 5 mg/kg, route intraperitoneal
Details: not given
How it was run: as §3

SMILES | AUC
CN1C(=O)N[C@H]2[C@@H]3NC(=O)c4ccc(C(F)(F)F)n4[C@@H]3C[C@]21O | 6.51 µM·h

System: not listed separately
Assay: Antitumor activity against CLL5 cells isolated from CLL patient assessed as cell viability after 48 hrs by FACS analysis
Type: functional, cell-based
Details: Homo sapiens
How it was run: as §2

SMILES | EC50
CN1C(=O)N[C@H]2[C@@H]3NC(=O)c4ccc(Cl)n4[C@@H]3C[C@]21O | 340 nM
CN1C(=O)N[C@H]2[C@@H]3NC(=O)c4ccc(C(F)(F)F)n4[C@@H]3C[C@]21O | 28400 nM

System: not listed separately
Assay: Tmax in BALB/c mouse plasma at 5 mg/kg, ip administered as single dose by LC/MS analysis
Type: ADME, organism-based
Design: dose 5 mg/kg, route intraperitoneal
Details: not given
How it was run: as §3

SMILES | Tmax
CN1C(=O)N[C@H]2[C@@H]3NC(=O)c4ccc(C(F)(F)F)n4[C@@H]3C[C@]21O | 30 min

System: Liver microsome
Assay: Metabolic stability in human liver microsomes at 100 uM measured after 1 hr by LC/MS analysis in presence of 1 mM NADPH
Type: ADME
Details: not given
How it was run: as §4

SMILES | Stability
CN1C(=O)N[C@H]2[C@@H]3NC(=O)c4ccc(C(F)(F)F)n4[C@@H]3C[C@]21O | Stable

System: not listed separately
Assay: Antitumor activity against human JVM2 cells assessed as cell viability after 48 hrs by FACS analysis
Type: functional, cell-based
Details: JVM-2, 48 h
How it was run: as §2

SMILES | EC50
CN1C(=O)N[C@H]2[C@@H]3NC(=O)c4ccc(Cl)n4[C@@H]3C[C@]21O | 200 nM
CN1C(=O)N[C@H]2[C@@H]3NC(=O)c4ccc(C(F)(F)F)n4[C@@H]3C[C@]21O | 660 nM

System: not listed separately
Assay: Antitumor activity against CLL4 cells isolated from CLL patient assessed as cell viability after 48 hrs by FACS analysis
Type: functional, cell-based
Details: Homo sapiens
How it was run: as §2

SMILES | EC50
CN1C(=O)N[C@H]2[C@@H]3NC(=O)c4ccc(Cl)n4[C@@H]3C[C@]21O | 1980 nM
CN1C(=O)N[C@H]2[C@@H]3NC(=O)c4ccc(C(F)(F)F)n4[C@@H]3C[C@]21O | 330 nM

System: not listed separately
Assay: Antitumor activity against CLL2 cells isolated from CLL patient assessed as cell viability after 48 hrs by FACS analysis
Type: functional, cell-based, Homo sapiens
Details: Homo sapiens, CLL2, 48 h
How it was run: as §2

SMILES | EC50
CN1C(=O)N[C@H]2[C@@H]3NC(=O)c4ccc(Cl)n4[C@@H]3C[C@]21O | 320 nM
CN1C(=O)N[C@H]2[C@@H]3NC(=O)c4ccc(C(F)(F)F)n4[C@@H]3C[C@]21O | 64 nM

System: HeLa
Assay: Antitumor activity against human HeLa cells assessed as cell viability by MTT assay
Type: functional, cell-based
Details: not given
How it was run: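 Adherent HeLa cells exposed to compound, then medium replaced with 0.5 mg/mL MTT in phenol-red-free RPMI and incubated overnight at 37 °C. Lysed with 15% SDS/0.015 M HCl and OD read at 570 nm once formazan dissolved. EC50 and SE derived from dose–response curves.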

SMILES | EC50
CN1C(=O)N[C@H]2[C@@H]3NC(=O)c4ccc(Cl)n4[C@@H]3C[C@]21O | 630 nM
CN1C(=O)N[C@H]2[C@@H]3NC(=O)c4ccc(C(F)(F)F)n4[C@@H]3C[C@]21O | 150 nM

System: not listed separately
Assay: Drug recovery in BALB/c mouse plasma at 50 uM after 24 hrs by LC-MS method
Type: ADME, cell-free
Details: read-out: Drug recovery
How it was run: as §1

SMILES | remaining at 24 h, 50 µM
CN1C(=O)N[C@H]2[C@@H]3NC(=O)c4ccc(C(F)(F)F)n4[C@@H]3C[C@]21O | 65%

System: Plasma
Assay: Protein binding in BALB/c mouse plasma at 50 uM after 1 to 24 hrs by LC-MS method
Type: ADME, cell-free
Details: not given
How it was run: as §1

SMILES | PPB
CN1C(=O)N[C@H]2[C@@H]3NC(=O)c4ccc(C(F)(F)F)n4[C@@H]3C[C@]21O | Not Active
